# Measurements pooled from the literature.
# Lines come from different studies, so protocols differ.
SMILES,tested on,assay,setting,measurement,result
Cc1ccc(C(CS(=O)(=O)c2ccccc2)=NNC2=NC(=O)C(=NNc3ccc([N+](=O)[O-])cc3)S2)cc1,SK-MEL-23,"cell growth or viability, MTT","6.3 µM, 48 h",viability,56.6%
CCCCc1cccc(-c2cnc3c(n2)CCCC3)c1,Haemonchus contortus,parasite motility,"48 h, larva",IC50,23.3 µM
Cc1cc(Nc2ncc(Cl)c(Nc3ccccc3S(=O)(=O)C(C)C)n2)c(OC(C)C)cc1C1CCNCC1,NCI-H2228,"cell growth or viability, MTT","0.2 µg/mL, 72 h",inhibition,70.9%
O=C(Nc1ccccc1-c1ccc(F)c(F)c1)c1nccnc1C(F)(F)F,Cladosporium cucumerinum,microbial growth,,EC50,< 0.1 µg/mL
Cc1ccc(C(CS(=O)(=O)c2ccccc2)=NNC2=NC(=O)C(=NNc3ccccc3)S2)cc1,SK-MEL-23,"cell growth or viability, MTT","0.4 µM, 48 h",viability,50.5%
Cc1ncc([N+](=O)[O-])n1CCO,Eggerthella lenta,"microbial growth, agar dilution",48 h,MIC,0.5 µg/mL
C[C@@H](Oc1cc(-c2cnn(C3CCNCC3)c2)cnc1N)c1c(Cl)ccc(F)c1Cl,NCI-H2228,"cell growth or viability, MTT","5 µg/mL, 72 h",inhibition,85.2%
Cc1ccc(C(CS(=O)(=O)c2ccccc2)=NNc2nc(C)c(N=Nc3cccc(C)c3)s2)cc1,SK-MEL-23,"cell growth or viability, MTT","25 µM, 48 h",viability,44%
CCCCOc1ccc(-c2cnc3c(n2)CCCC3)cc1,Haemonchus contortus,parasite motility,"72 h, larva",IC50,6.9 µM
O=c1[nH]c(NCc2ccc(Cl)c(Cl)c2)nc2ncn(CCCCCN3CCOCC3)c12,Eggerthella lenta,"microbial growth, agar dilution",48 h,MIC,> 32 µg/mL
Cc1ccc(C(CS(=O)(=O)c2ccccc2)=NN=C2N=C(c3ccc(Br)cc3)CS2)cc1,SK-MEL-23,"cell growth or viability, MTT","6.3 µM, 48 h",viability,63.7%
CCCCOc1cccc(-c2cnc3c(n2)CCCC3)c1,Haemonchus contortus,parasite motility,"24 h, larva",IC50,~49.5 µM
